Reference: ChEMBL document CHEMBL1137388, “A novel class of potent nonglycosidic and nonpeptidic pan-selectin inhibitors” (2006)
Activity calls are given as the source filed them. The rule behind the calls is not given here.

Key:
MONO-MAC-6 [1] = assay: Viability of MM6 cells at 100 uM by Roche-XTT assay relative to control; assay type: functional, Homo sapiens
In short: (§1)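 XTT assay: metabolically active cells convert yellow tetrazolium XTT to orange formazan. Untreated control viability set to 100%. Cells were BAEC or MM6 as named in each line; MM6 tested at 100 µM.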

[2] = Inhibition of MM6 cell adhesion to BAEC at 100 uM relative to control by static assay; assay type: functional
In short: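 BAEC monolayers (passage 1-3, 7 days after seeding) stimulated with 20 ng/mL TNFα for 4 or 16 h, test agent in DMSO or vehicle for 20 min at 37 °C/5% CO2. After washing, leukocytes added at 1 × 10^6 cells/mL for 30 min at 37 °C. Non-adherent cells washed off, adherent cells counted microscopically. TNFα-stimulated adhesion set to 100%. Single concentration, 100 µM.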

[3] = target: T1, P-selectin (Homo sapiens) (UniProt P16109); assay: Inhibition of sLex binding to P-selectin at 500 uM relative to control by glyco-ELISA assay
T1 sequence (whole entry): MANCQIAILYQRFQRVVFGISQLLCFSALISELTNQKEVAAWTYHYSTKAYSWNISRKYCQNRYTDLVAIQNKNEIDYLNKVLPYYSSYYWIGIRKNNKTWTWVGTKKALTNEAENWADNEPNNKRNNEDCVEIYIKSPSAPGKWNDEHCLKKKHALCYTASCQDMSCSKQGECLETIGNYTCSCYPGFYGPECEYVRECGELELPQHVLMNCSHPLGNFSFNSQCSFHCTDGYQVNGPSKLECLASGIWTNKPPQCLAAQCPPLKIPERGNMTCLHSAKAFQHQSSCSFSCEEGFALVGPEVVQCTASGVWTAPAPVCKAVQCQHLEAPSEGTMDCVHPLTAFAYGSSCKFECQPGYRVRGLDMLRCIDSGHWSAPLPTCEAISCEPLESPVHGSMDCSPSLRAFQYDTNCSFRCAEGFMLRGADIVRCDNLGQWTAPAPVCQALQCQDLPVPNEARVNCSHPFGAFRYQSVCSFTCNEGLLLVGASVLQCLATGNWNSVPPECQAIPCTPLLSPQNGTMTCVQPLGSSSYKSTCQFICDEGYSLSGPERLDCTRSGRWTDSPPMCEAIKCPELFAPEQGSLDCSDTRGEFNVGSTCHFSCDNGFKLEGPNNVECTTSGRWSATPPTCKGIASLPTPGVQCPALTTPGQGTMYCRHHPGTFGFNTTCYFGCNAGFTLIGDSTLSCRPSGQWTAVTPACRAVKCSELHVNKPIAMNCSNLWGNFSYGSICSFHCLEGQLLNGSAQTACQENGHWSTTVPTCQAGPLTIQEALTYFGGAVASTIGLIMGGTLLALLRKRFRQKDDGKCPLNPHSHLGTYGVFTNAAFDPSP
In short: (§2)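 Cell-free competitive binding assay. The named selectin is immobilized on microtiter plates, and compound plus sLex-tyrosine sulfate on biotinylated polyacrylamide are added. After incubation, bound ligand is detected by streptavidin-peroxidase, OD 414 nm, with empty-plate absorbance subtracted. Wells coated only with sLex define 0%; EDTA (blocks Ca2+-dependent binding) defines 100% inhibition.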

[4] = target: T2, L-selectin (Homo sapiens) (UniProt P14151); assay: Inhibition of sLex binding to L-selectin at 500 uM relative to control by glyco-ELISA assay; in short: as §2
T2 sequence (whole entry): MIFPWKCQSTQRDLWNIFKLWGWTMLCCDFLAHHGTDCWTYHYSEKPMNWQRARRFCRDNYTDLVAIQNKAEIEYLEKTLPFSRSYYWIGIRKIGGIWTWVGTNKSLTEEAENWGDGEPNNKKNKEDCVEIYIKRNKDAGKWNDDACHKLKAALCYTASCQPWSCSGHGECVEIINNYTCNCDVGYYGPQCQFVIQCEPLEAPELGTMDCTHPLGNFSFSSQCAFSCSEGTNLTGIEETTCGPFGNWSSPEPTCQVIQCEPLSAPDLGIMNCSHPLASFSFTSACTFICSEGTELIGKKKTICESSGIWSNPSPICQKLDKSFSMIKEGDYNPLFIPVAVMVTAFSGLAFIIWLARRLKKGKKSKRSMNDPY

[5] = target: T1, P-selectin (Homo sapiens); assay: Inhibition of sLex binding to P-selectin at 100 uM relative to control by glyco-ELISA assay; in short: as §2
[6] = Viability in ATP-lite assay relative to control; assay type: functional; design: concentration or dose not given beside the values
[7] = target: T3, E-selectin (Homo sapiens) (UniProt P16581); assay: Inhibition of sLex binding to E-selectin at 100 uM relative to control by glyco-ELISA assay; in short: as §2
T3 sequence (whole entry): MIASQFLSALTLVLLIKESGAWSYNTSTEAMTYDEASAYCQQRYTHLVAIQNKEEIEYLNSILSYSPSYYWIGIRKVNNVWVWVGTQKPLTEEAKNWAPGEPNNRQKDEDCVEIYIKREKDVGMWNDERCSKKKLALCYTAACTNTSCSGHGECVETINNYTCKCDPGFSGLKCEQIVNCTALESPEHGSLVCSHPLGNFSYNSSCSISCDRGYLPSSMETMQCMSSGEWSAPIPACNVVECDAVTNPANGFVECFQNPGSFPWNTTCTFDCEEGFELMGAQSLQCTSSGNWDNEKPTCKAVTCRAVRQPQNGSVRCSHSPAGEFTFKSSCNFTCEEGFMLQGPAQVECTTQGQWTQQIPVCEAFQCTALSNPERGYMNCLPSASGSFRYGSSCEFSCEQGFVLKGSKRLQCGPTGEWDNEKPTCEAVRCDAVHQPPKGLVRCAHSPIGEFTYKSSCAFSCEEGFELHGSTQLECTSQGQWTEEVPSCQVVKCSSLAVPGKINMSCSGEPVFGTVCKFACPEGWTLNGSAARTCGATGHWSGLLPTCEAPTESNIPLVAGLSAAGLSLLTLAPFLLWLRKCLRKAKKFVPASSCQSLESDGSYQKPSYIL

[8] = target: T2, L-selectin (Homo sapiens); assay: Inhibition of sLex binding to L-selectin at 100 uM relative to control by glyco-ELISA assay; in short: as §2
Mus musculus [9] = assay: Reduction in proteose peptone-induced PMN extravasation in C57BL/J mouse peritonitis model at 50 mg/kg, ip; assay type: functional; design: scale not given: the % may be the effect or the level left; conditions: route intraperitoneal
In short: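 Male C57BL/6 mice received 100 µL of a 50 mg/mL compound suspension in corn oil ip, or vehicle, then 1 h later 3 mL of 3% proteose peptone ip. Peritoneal leukocytes were lavaged at 6 h with cold HBSS/5 mM EDTA and stained with PE-conjugated anti-PMN, MOMA-2 and anti-CD2 antibodies. Cells were classified by scatter and fluorescence. Mean ± SEM, n = 4.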

AEC = assay: Viability of BAEC by Roche-XTT assay relative to control; assay type: functional, Bos taurus; design: concentration or dose not given beside the values; in short: as §1
MONO-MAC-6 [10] = assay: Viability of MM6 cells at 50 uM by Roche-XTT assay relative to control; assay type: functional, Homo sapiens
[11] = target: T3, E-selectin (Homo sapiens); assay: Inhibition of sLex binding to E-selectin at 500 uM relative to control by glyco-ELISA assay; in short: as §2
Mus musculus [12] = assay: Reduction in proteose peptone-induced PMN extravasation in C57BL/J mouse peritonitis model at 100 mg/kg; assay type: functional, organism-based; design: dose 100 mg/kg

SMILES	inhibition [3] [%]	inhibition [4] [%]	inhibition [7] [%]	Activity (MONO-MAC-6 [1]) [%]	inhibition at 100 µM [2] [%]	Activity [6] [%]	Activity (AEC) [%]	further results
CCCCCCCCCCOc1cc(OCCCCCCCCCC)cc(OCCCCCCN(Cc2ccc(C(=O)O)cc2)c2ccc(C(=O)O)cc2)c1	–	–	–	10	100	–	–	–
CCCCCCCCCCOc1cc(OCCCCCCCCCC)cc(OCCCCCCO/N=C(/c2ccc(C(=O)O)cc2)c2cccc(C(=O)O)c2)c1	34	50	–	–	100	–	–	–
CCCCCCCCCCOc1cc(OCCCCCCCCCC)cc(OCCCCCCN(Cc2ccc(C(=O)OC)cc2)c2ccc(C(=O)OC)cc2)c1	–	–	–	5	61	–	111	–
CCCCCCCCCCOc1cccc(OCCCCCCON=C(c2ccc(C(=O)O)cc2)c2ccc(C(=O)O)cc2)c1	–	–	–	–	67	–	40	Activity (MONO-MAC-6 [10]): 12%
CCCCCCCCCCOc1cc(OCCCCCCCCCC)cc(OCCCCCC(=O)N(c2ccc(C(=O)OC)cc2)c2ccc(C(=O)OC)c(C(=O)OC)c2)c1	90	95	–	50	115	58	90	inhibition [11]: 73%
CCCCCCCCCCOc1cc(OCCCCCCCCCC)cc(OCCCCCCON=C(c2ccc(C(=O)O)cc2)c2ccc(C(=O)O)cc2)c1	2	6	–	84	90	–	110	–
CCCCCCCCCCOc1cccc(OCCCCCC(=O)N(Cc2ccc(C(=O)O)cc2)c2ccc(C(=O)O)cc2)c1	–	–	–	–	93	–	100	–
CCCCCCCCCCOc1cc(OCCCCCCCCCC)cc(OCCCCCCON=C(c2ccc(Cl)cc2)c2ccc(Cl)cc2)c1	2	5	2	–	24	–	–	–
CC(=O)N[C@H]1[C@H]([C@H](O)[C@H](O)CO)O[C@@](O[C@H]2[C@@H](O)[C@@H](CO)O[C@@H](O[C@@H]([C@H](O[C@@H]3O[C@@H](C)[C@@H](O)[C@@H](O)[C@@H]3O)[C@H](C=O)NC(C)=O)[C@H](O)CO)[C@@H]2O)(C(=O)O)C[C@@H]1O [SIALYL LEWIS X]	–	–	–	–	41	–	–	Activity (Mus musculus [12]): inactive
CCCCCCCCCCOc1cc(OCCCCCCCCCC)cc(OCCCCCC(=O)N(Cc2ccc(C(=O)OC)cc2)c2ccc(C(=O)OC)cc2)c1	27	26	–	–	26	–	–	–

Continued, in another order:

inhibition [3] [%]	inhibition [4] [%]	inhibition [7] [%]	SMILES	Activity (MONO-MAC-6 [1]) [%]	inhibition at 100 µM [2] [%]	Activity [6] [%]	Activity (AEC) [%]	further results
81	82	94	CCCCCCCCCCOc1cc(OCCCCCCCCCC)cc(OCCCCCCN(c2ccc(C(=O)O)cc2)c2ccc(C(=O)O)cc2)c1	112	107	77	102	inhibition [5]: 35%; inhibition [8]: 41%; Activity (Mus musculus [9]): 44%
19	5	–	O=C(O)c1ccc(N(C(=O)CCCCCBr)c2cccc(C(=O)O)c2)cc1	–	2	–	75	–
103	103	42	CCCCCCCCCCOc1cccc(OCCCCCC(=O)N(Cc2ccc(C(=O)O)cc2)c2cccc(C(=O)O)c2)c1	101	70	4	20	–
78	75	65	CCCCCCCCCCOc1cccc(OCCCCCC(=O)N(Cc2ccc(C(=O)OC)cc2)c2ccc(C(=O)OC)cc2)c1	80	26	68	–	–
49	50	–	CCCCCCCCCCOc1cc(OCCCCCCCCCC)cc(OCCCCCC(=O)N(Cc2ccc(C(=O)O)cc2)c2ccc(C(=O)O)cc2)c1	–	56	–	36	–
95	92	43	CCCCCCCCCCOc1cc(OCCCCCCCCCC)cc(OCCCCCC(=O)N(Cc2ccc(C(=O)O)cc2)c2cccc(C(=O)O)c2)c1	11	82	0	46	–
16	16	–	CCCCCCCCCCOc1cc(OCCCCCCCCCC)cc(OCCCCCC(=O)N(c2ccc(C(=O)OC)cc2)c2ccc(C(=O)OC)cc2)c1	–	10	–	–	inhibition [11]: 5%
12	6	5	O=C(O)c1ccc(N(C(=O)CCCCCBr)c2ccc(C(=O)O)cc2)cc1	–	4	–	–	–
58	53	–	CCCCCCCCCCOc1cc(OCCCCCCCCCC)cc(OCCCCCC(=O)N(c2ccc(C(=O)O)cc2)c2cccc(C(=O)O)c2)c1	–	–	–	–	–
79	86	18	CCCCCCCCCCOc1cccc(OCCCCCC(=O)N(Cc2ccc(C(=O)OC)cc2)c2cccc(C(=O)OC)c2)c1	98	45	62	99	–
